Measured values from ChEMBL document CHEMBL5303300, “EUbOPEN Chemogenomics Library - Multiplex” (2023).
“And” between values parts separate entries of the source, which are not always exact repeats. Equal values may be shown once.

System: HEK-293T
Assay: Multiplex assay against HEK293T
Format: toxicity, cell-based
Conditions: human, number of replicates 2
In short: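 Live cells were stained at seeding with Hoechst33342, BioTracker Green Microtubule Cytoskeleton Dye, MitoTracker Red and Annexin V Alexa Fluor 680. Following compound addition, they were imaged on a CQ1 microscope at 37°C and 5% CO2 and gated by CellPathfinder machine learning into Hoechst high-intensity objects or normal cells, with normal cells split into healthy, pyknosed or fragmented nuclei and pyknosed cells into mitotic or apoptotic. Tubulin, mitochondrial-mass and membrane-permeability phenotypes are per cents of healthy-nucleus cells.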

[1] = 12 h, 1 µM, compound concentration 1 uM
[2] = 12 h, 10 µM, compound concentration 10 uM
[3] = 24 h, 1 µM, compound concentration 1 uM
[4] = 24 h, 10 µM, compound concentration 10 uM
[5] = 48 h, 1 µM, compound concentration 1 uM
[6] = 48 h, 10 µM, compound concentration 10 uM

## N=C(N)NCCC[C@H](NC(=O)COCC(c1ccccc1)c1ccccc1)C(=O)O.O=C(O)C(F)(F)F
[1]
  Population Apoptotic (%): 49% and 39%
  Population Fragmented Nuclei (%): 2%
  Population Healthy Nuclei (%): 85%
  Population Hoechst High Intensity Objects (%): 5% and 6%
  Population Membrane Permeable-Phenotype (%): 2% and 3%
  Population Mitochondria Different-Phenotype (%): 13% and 9%
  Population Mitotic Cells (%): 50% and 60%
  Population Normal (%): 94% and 93%
  Population Pyknosed Nuclei (%): 12% and 11%
  Population Tubulin-Different-Phenotype (%): 54% and 41%
  Total Cell Count: 596 and 692
[2]
  Population Apoptotic (%): 60% and 68%
  Population Fragmented Nuclei (%): 5% and 6%
  Population Healthy Nuclei (%): 80% and 81%
  Population Hoechst High Intensity Objects (%): 9% and 8%
  Population Membrane Permeable-Phenotype (%): 2%
  Population Mitochondria Different-Phenotype (%): 19% and 14%
  Population Mitotic Cells (%): 39% and 31%
  Population Normal (%): 90% and 91%
  Population Pyknosed Nuclei (%): 14% and 12%
  Population Tubulin-Different-Phenotype (%): 55% and 41%
  Total Cell Count: 543 and 565
[3]
  Population Apoptotic (%): 43% and 44%
  Population Fragmented Nuclei (%): 4%
  Population Healthy Nuclei (%): 89% and 88%
  Population Hoechst High Intensity Objects (%): 7% and 10%
  Population Membrane Permeable-Phenotype (%): 3%
  Population Mitochondria Different-Phenotype (%): 2% and 3%
  Population Mitotic Cells (%): 56% and 55%
  Population Normal (%): 92% and 89%
  Population Pyknosed Nuclei (%): 5% and 7%
  Population Tubulin-Different-Phenotype (%): 20% and 31%
  Total Cell Count: 1117 and 835
[4]
  Population Apoptotic (%): 49% and 48%
  Population Fragmented Nuclei (%): 6% and 7%
  Population Healthy Nuclei (%): 83% and 79%
  Population Hoechst High Intensity Objects (%): 7%
  Population Membrane Permeable-Phenotype (%): 2%
  Population Mitochondria Different-Phenotype (%): 7% and 6%
  Population Mitotic Cells (%): 50% and 51%
  Population Normal (%): 92%
  Population Pyknosed Nuclei (%): 9% and 12%
  Population Tubulin-Different-Phenotype (%): 27% and 25%
  Total Cell Count: 838 and 806
[5]
  Population Apoptotic (%): 12%
  Population Fragmented Nuclei (%): 15% and 9%
  Population Healthy Nuclei (%): 82% and 87%
  Population Hoechst High Intensity Objects (%): 9% and 7%
  Population Membrane Permeable-Phenotype (%): 5% and 4%
  Population Mitochondria Different-Phenotype (%): 0%
  Population Mitotic Cells (%): 87%
  Population Normal (%): 90% and 92%
  Population Pyknosed Nuclei (%): 2% and 3%
  Population Tubulin-Different-Phenotype (%): 10% and 14%
  Total Cell Count: 3157 and 1745
[6]
  Population Apoptotic (%): 14% and 24%
  Population Fragmented Nuclei (%): 15% and 13%
  Population Healthy Nuclei (%): 81% and 83%
  Population Hoechst High Intensity Objects (%): 7% and 6%
  Population Membrane Permeable-Phenotype (%): 7% and 4%
  Population Mitochondria Different-Phenotype (%): 0%
  Population Mitotic Cells (%): 85% and 75%
  Population Normal (%): 92% and 93%
  Population Pyknosed Nuclei (%): 2%
  Population Tubulin-Different-Phenotype (%): 12% and 10%
  Total Cell Count: 2204 and 2125

## Cn1cc(-n2cnc3c(NCc4nc5cc(Cl)c(Cl)cc5[nH]4)nc(N4CCOCC4)nc32)cn1
[1]
  Population Apoptotic (%): 69% and 59%
  Population Fragmented Nuclei (%): 3% and 5%
  Population Healthy Nuclei (%): 76% and 75%
  Population Hoechst High Intensity Objects (%): 16% and 17%
  Population Membrane Permeable-Phenotype (%): 3% and 1%
  Population Mitochondria Different-Phenotype (%): 65% and 66%
  Population Mitotic Cells (%): 30% and 40%
  Population Normal (%): 83% and 82%
  Population Pyknosed Nuclei (%): 20% and 19%
  Population Tubulin-Different-Phenotype (%): 83% and 84%
  Total Cell Count: 293 and 335
[2]
  Population Apoptotic (%): 71% and 65%
  Population Fragmented Nuclei (%): 4% and 2%
  Population Healthy Nuclei (%): 78% and 76%
  Population Hoechst High Intensity Objects (%): 18% and 12%
  Population Membrane Permeable-Phenotype (%): 1% and 2%
  Population Mitochondria Different-Phenotype (%): 77% and 73%
  Population Mitotic Cells (%): 28% and 34%
  Population Normal (%): 81% and 87%
  Population Pyknosed Nuclei (%): 16% and 20%
  Population Tubulin-Different-Phenotype (%): 95% and 96%
  Total Cell Count: 262 and 266
[3]
  Population Apoptotic (%): 72% and 66%
  Population Fragmented Nuclei (%): 2% and 4%
  Population Healthy Nuclei (%): 72% and 74%
  Population Hoechst High Intensity Objects (%): 25% and 27%
  Population Membrane Permeable-Phenotype (%): 3% and 0%
  Population Mitochondria Different-Phenotype (%): 75% and 82%
  Population Mitotic Cells (%): 27% and 33%
  Population Normal (%): 74% and 72%
  Population Pyknosed Nuclei (%): 25% and 20%
  Population Tubulin-Different-Phenotype (%): 78% and 89%
  Total Cell Count: 256 and 257
[4]
  Population Apoptotic (%): 69% and 85%
  Population Fragmented Nuclei (%): 2% and 5%
  Population Healthy Nuclei (%): 81% and 80%
  Population Hoechst High Intensity Objects (%): 21% and 11%
  Population Membrane Permeable-Phenotype (%): 2% and 0%
  Population Mitochondria Different-Phenotype (%): 87% and 88%
  Population Mitotic Cells (%): 30% and 14%
  Population Normal (%): 78% and 88%
  Population Pyknosed Nuclei (%): 15% and 13%
  Population Tubulin-Different-Phenotype (%): 92% and 95%
  Total Cell Count: 217
[5]
  Population Apoptotic (%): 69% and 62%
  Population Fragmented Nuclei (%): 7% and 6%
  Population Healthy Nuclei (%): 69% and 74%
  Population Hoechst High Intensity Objects (%): 20% and 29%
  Population Membrane Permeable-Phenotype (%): 5% and 1%
  Population Mitochondria Different-Phenotype (%): 66% and 78%
  Population Mitotic Cells (%): 30% and 37%
  Population Normal (%): 79% and 70%
  Population Pyknosed Nuclei (%): 22% and 19%
  Population Tubulin-Different-Phenotype (%): 75% and 87%
  Total Cell Count: 308 and 317
[6]
  Population Apoptotic (%): 70% and 84%
  Population Fragmented Nuclei (%): 5%
  Population Healthy Nuclei (%): 78% and 70%
  Population Hoechst High Intensity Objects (%): 17% and 11%
  Population Membrane Permeable-Phenotype (%): 1% and 2%
  Population Mitochondria Different-Phenotype (%): 89% and 87%
  Population Mitotic Cells (%): 29% and 16%
  Population Normal (%): 82% and 88%
  Population Pyknosed Nuclei (%): 16% and 23%
  Population Tubulin-Different-Phenotype (%): 94% and 93%
  Total Cell Count: 275 and 237

## COc1ccc(NC(=O)c2ccc(-c3ccc(-c4noc(C)n4)cc3C)cc2)cc1OCCN(C)C.Cl
[1]
  Population Apoptotic (%): 44% and 57%
  Population Fragmented Nuclei (%): 3%
  Population Healthy Nuclei (%): 84% and 81%
  Population Hoechst High Intensity Objects (%): 6% and 8%
  Population Membrane Permeable-Phenotype (%): 3% and 4%
  Population Mitochondria Different-Phenotype (%): 26% and 29%
  Population Mitotic Cells (%): 55% and 42%
  Population Normal (%): 93% and 91%
  Population Pyknosed Nuclei (%): 11% and 15%
  Population Tubulin-Different-Phenotype (%): 80% and 75%
  Total Cell Count: 604 and 505
[2]
  Population Apoptotic (%): 83% and 80%
  Population Fragmented Nuclei (%): 5% and 4%
  Population Healthy Nuclei (%): 51% and 50%
  Population Hoechst High Intensity Objects (%): 19% and 18%
  Population Membrane Permeable-Phenotype (%): 4% and 1%
  Population Mitochondria Different-Phenotype (%): 74% and 77%
  Population Mitotic Cells (%): 16% and 19%
  Population Normal (%): 80% and 81%
  Population Pyknosed Nuclei (%): 43% and 44%
  Population Tubulin-Different-Phenotype (%): 87% and 90%
  Total Cell Count: 326 and 269
[3]
  Population Apoptotic (%): 55% and 64%
  Population Fragmented Nuclei (%): 5%
  Population Healthy Nuclei (%): 84% and 81%
  Population Hoechst High Intensity Objects (%): 6% and 11%
  Population Membrane Permeable-Phenotype (%): 6% and 3%
  Population Mitochondria Different-Phenotype (%): 19%
  Population Mitotic Cells (%): 44% and 35%
  Population Normal (%): 93% and 88%
  Population Pyknosed Nuclei (%): 10% and 13%
  Population Tubulin-Different-Phenotype (%): 66% and 62%
  Total Cell Count: 768 and 603
[4]
  Population Apoptotic (%): 82% and 89%
  Population Fragmented Nuclei (%): 6%
  Population Healthy Nuclei (%): 32% and 33%
  Population Hoechst High Intensity Objects (%): 23% and 19%
  Population Membrane Permeable-Phenotype (%): 6% and 0%
  Population Mitochondria Different-Phenotype (%): 74% and 77%
  Population Mitotic Cells (%): 17% and 10%
  Population Normal (%): 76% and 80%
  Population Pyknosed Nuclei (%): 60%
  Population Tubulin-Different-Phenotype (%): 74% and 86%
  Total Cell Count: 296 and 269
[5]
  Population Apoptotic (%): 43% and 51%
  Population Fragmented Nuclei (%): 10% and 8%
  Population Healthy Nuclei (%): 84% and 83%
  Population Hoechst High Intensity Objects (%): 9% and 10%
  Population Membrane Permeable-Phenotype (%): 5%
  Population Mitochondria Different-Phenotype (%): 3% and 6%
  Population Mitotic Cells (%): 56% and 48%
  Population Normal (%): 90% and 89%
  Population Pyknosed Nuclei (%): 4% and 8%
  Population Tubulin-Different-Phenotype (%): 40% and 41%
  Total Cell Count: 1630 and 1219
[6]
  Population Apoptotic (%): 86% and 92%
  Population Fragmented Nuclei (%): 8% and 7%
  Population Healthy Nuclei (%): 24% and 19%
  Population Hoechst High Intensity Objects (%): 28% and 22%
  Population Membrane Permeable-Phenotype (%): 3% and 2%
  Population Mitochondria Different-Phenotype (%): 72% and 70%
  Population Mitotic Cells (%): 13% and 7%
  Population Normal (%): 71% and 77%
  Population Pyknosed Nuclei (%): 66% and 72%
  Population Tubulin-Different-Phenotype (%): 84% and 87%
  Total Cell Count: 289 and 271

## CS(=O)(=O)c1ccc(NC(=O)c2cccc(COc3ccc(Br)cc3CNCCO)c2)c(Cl)c1.O=CO
[1]
  Population Healthy Nuclei (%): 83%
  Population Mitotic Cells (%): 47% and 41%
  Population Pyknosed Nuclei (%): 14%
  Total Cell Count: 651 and 549
[2]
  Population Healthy Nuclei (%): 84% and 82%
  Population Mitotic Cells (%): 37% and 33%
  Total Cell Count: 462
[3]
  Population Healthy Nuclei (%): 85% and 84%
  Population Mitotic Cells (%): 46%
  Population Pyknosed Nuclei (%): 8% and 10%
  Total Cell Count: 981 and 842
[4]
  Population Healthy Nuclei (%): 82% and 80%
  Population Mitotic Cells (%): 33% and 32%
  Population Pyknosed Nuclei (%): 16%
  Total Cell Count: 436 and 479
[5]
  Population Healthy Nuclei (%): 84% and 85%
  Population Mitotic Cells (%): 74% and 85%
  Population Pyknosed Nuclei (%): 4% and 3%
  Total Cell Count: 1426 and 1953
[6]
  Population Healthy Nuclei (%): 84% and 85%
  Population Mitotic Cells (%): 21%
  Population Pyknosed Nuclei (%): 10% and 9%
  Total Cell Count: 560 and 607
